The source of these data is PMC2864424 (Current Chemical Genomics, 2010).

For data set [1], the system named is OATP1B1 and OATP1B3 (not distinguished). The class given is cell-based, human. To be noted: human, CHO cells stably expressing OATP1B1 or OATP1B3, pH 7.4, probe FMTX, 5 µM.
The target in data set [2] is T1, OATP1B3 (Homo sapiens, UniProt Q9NPD5).
T1 sequence (Q9NPD5 1-702): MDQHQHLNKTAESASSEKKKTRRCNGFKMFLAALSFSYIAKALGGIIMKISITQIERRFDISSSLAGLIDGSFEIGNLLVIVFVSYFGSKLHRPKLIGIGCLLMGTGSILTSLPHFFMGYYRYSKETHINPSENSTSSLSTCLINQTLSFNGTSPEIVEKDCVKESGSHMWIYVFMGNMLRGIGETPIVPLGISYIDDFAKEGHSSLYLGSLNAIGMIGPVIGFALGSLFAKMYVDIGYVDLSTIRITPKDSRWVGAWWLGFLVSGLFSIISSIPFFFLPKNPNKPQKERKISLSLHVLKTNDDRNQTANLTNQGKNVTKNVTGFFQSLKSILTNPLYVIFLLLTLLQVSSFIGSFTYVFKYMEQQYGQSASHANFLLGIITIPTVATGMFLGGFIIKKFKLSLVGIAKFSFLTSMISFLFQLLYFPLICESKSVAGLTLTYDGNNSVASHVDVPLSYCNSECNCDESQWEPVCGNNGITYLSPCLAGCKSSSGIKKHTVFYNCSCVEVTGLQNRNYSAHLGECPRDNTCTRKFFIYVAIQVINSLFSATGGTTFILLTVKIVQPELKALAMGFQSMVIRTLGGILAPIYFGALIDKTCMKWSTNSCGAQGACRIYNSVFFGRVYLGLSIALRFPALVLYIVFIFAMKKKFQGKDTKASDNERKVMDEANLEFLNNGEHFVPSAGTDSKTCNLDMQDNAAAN
The class given is cell-based. The conditions noted are these: for preferential inhibition of OATP1B3-mediated FMTX transport: compared with OATP1B1.

Data set [3] has as its target T2, OATP1B1 (Homo sapiens, UniProt Q9Y6L6).
T2 sequence (Q9Y6L6 1-691): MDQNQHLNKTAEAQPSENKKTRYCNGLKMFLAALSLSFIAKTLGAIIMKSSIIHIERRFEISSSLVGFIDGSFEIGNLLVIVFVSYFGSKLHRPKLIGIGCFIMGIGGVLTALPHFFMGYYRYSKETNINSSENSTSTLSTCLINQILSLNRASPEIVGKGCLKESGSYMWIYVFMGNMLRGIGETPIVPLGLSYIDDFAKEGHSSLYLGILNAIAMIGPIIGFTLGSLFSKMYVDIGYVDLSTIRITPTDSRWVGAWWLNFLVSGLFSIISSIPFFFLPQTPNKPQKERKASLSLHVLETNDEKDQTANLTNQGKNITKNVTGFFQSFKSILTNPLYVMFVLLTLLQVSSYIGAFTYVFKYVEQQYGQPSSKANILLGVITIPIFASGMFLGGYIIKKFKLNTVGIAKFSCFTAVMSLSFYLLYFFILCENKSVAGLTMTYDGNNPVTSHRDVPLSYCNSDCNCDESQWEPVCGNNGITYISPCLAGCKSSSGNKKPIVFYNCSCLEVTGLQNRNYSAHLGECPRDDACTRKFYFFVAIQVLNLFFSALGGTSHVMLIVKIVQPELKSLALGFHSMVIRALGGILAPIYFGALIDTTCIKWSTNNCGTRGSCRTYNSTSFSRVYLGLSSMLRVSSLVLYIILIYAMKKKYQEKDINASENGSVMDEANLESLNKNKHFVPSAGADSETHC
In kind it is cell-based. To be noted: for preferential / selective inhibition of OATP1B1-mediated FMTX transport: compared with OATP1B3.

Data set [4] concerns the target T1, OATP1B3. The class given is cell-based. The procedure, abridged:
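Stably transfected CHO cells were grown at 37 °C, 5% CO2 in DMEM with 10% FBS, L-proline and 500 μg/ml G-418, passaged twice weekly and used up to passage 55. Cells were washed with 37 °C uptake buffer (pH 7.4) and incubated with fluorescent compound at 37 °C. Cells were then washed four times with ice-cold buffer and lysed in 1% Triton X-100. Fluorescence was read at 485/528 nm, with Vmax expressed per mg protein per min.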

Data set [5] addresses T2, OATP1B1. In kind it is cell-based. The conditions noted are these: 24-well plates.
The test system of data set [6] is OATP1B1. The conditions noted are these: read-out: Ki, inhibition of OATP1B1-mediated pitavastatin uptake; cited from earlier work.
In data set [7] the test system is OATP2B1. The conditions noted are these: cited from earlier work.
Data set [8] deals with OATP1B1 and OATP1B3. In kind it is cell-based, human. The conditions noted are these: primary screen of FMTX uptake by OATP1B1 or OATP1B3.
The subject of data set [9] is wild-type CHO cells. The data set is described as follows: FMTX uptake into wild-type CHO cells, 96-well plates. In kind it is cell-based, Chinese Hamster. The conditions noted are these: 5 μM FMTX, 30 min, room temperature. An outline of the steps: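 Cells were washed three times with room-temperature buffer and given 5 µM FMTX for 30 min at room temperature. They were then washed four times and lysed in 1% Triton X-100 in PBS. Fluorescence was read at ex 485/em 528 nm.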

Substrate in data set [10]: O=C1OC2(c3ccc(O)cc3Oc3cc(O)ccc32)c2ccccc21
In kind it is cell-based, human. To be noted: other: 37 °C, 2 min, 24-well plates, net uptake.

Setting [11] is: 5 μM FMTX, 30 min, room temperature, 96-well plates.
Setting [12] is: 5 μM FMTX, 30 min, room temperature, 96-well plates, no inhibitor.

Where two headings read alike, the source gives them in different places.

For `CCN1C[C@]2(COC)[C@H](O)C[C@H](OC)[C@@]34[C@@H]5C[C@@]6(O)[C@H](OC(=O)c7ccccc7)[C@@H]5[C@@](OC(C)=O)([C@@H]([C@H](OC)[C@H]23)[C@@H]14)[C@@H](O)[C@@H]6OC` [Aconitine], the IC50 at 30 min in [1] is > 100 µM.
As for `C[C@H]1C[C@H]2[C@@H]3CCC4=CC(=O)C=C[C@]4(C)[C@@]3(Cl)[C@@H](O)C[C@]2(C)[C@@]1(O)C(=O)CO` [Beclomethasone], the “selectivity for OATP1B3 over OATP1B1” value in [2] (FMTX uptake IC50 values) is “about 5 fold”. In addition, the “preferential inhibition of OATP1B3-mediated FMTX transport” value in [2] is “preferential inhibitors”; in data set [2] (listed as beclamethasone), “preferentially inhibited OATP1B3”.
Regarding `CC(C)C[C@H]1C(=O)N2CCC[C@H]2[C@]2(O)O[C@](NC(=O)[C@@H]3C=C4c5cccc6[nH]cc(c56)C[C@H]4N(C)C3)(C(C)C)C(=O)N12` [Ergocryptine], the “preferential / selective inhibition of OATP1B1-mediated FMTX transport” value (“preferential / selective inhibition” below) in data set [3] is “preferentially inhibited OATP1B1”.
In the case of `CCOC(=O)c1cncn1[C@H](C)c1ccccc1` [Etomidate], the IC50 at 30 min in [1] was > 100 µM.
Regarding `O=C(COc1ccc(Cl)cc1)N1CCN(Cc2ccc3c(c2)OCO3)CC1` [Fipexide], the “preferential / selective inhibition” value in data set [3] is recorded as “preferentially inhibited OATP1B1”.
For `Cc1ncc([N+](=O)[O-])n1CCO` [Metronidazole], the IC50 at 30 min in data set [1] was > 100 µM.
As to `CCOC(=O)Nc1ccc2c(c1)N(C(=O)CCN1CCOCC1)c1ccccc1S2` [Moricizine], the “preferential inhibition of OATP1B3-mediated FMTX transport” value in data set [2] is listed as “preferentially inhibited OATP1B3”.
For the molecule `O=C(O)c1cccnc1Nc1cccc(C(F)(F)F)c1` [Niflumic acid], the “preferential / selective inhibition” value in data set [3] is reported as “preferentially inhibited OATP1B1”.
On the same count and under the same terms, next, `CCOc1cc(CC(=O)N[C@@H](CC(C)C)c2ccccc2N2CCCCC2)ccc1C(=O)O` [Repaglinide]: “preferentially inhibited OATP1B1”.
In the case of `O=c1[nH]c(=O)n([C@H]2C[C@H](O)[C@@H](CO)O2)cc1C(F)(F)F` [Trifluridine], the IC50 at 30 min in [1] is > 100 µM.
With `O=C1OC2(c3ccc(O)cc3Oc3cc(O)ccc32)c2ccccc21` [fluorescein], the Km at 2 min in data set [4] (human, CHO cells stably expressing OATP1B3, pH 7.4) worked out at 82 ± 10 µM. Further, in data set [5] (1 µM, 30 min), the “transported by OATP1B1” value is listed as “transported”.
For `CN(Cc1cnc2nc(N)nc(N)c2n1)c1ccc(C(=O)N[C@@H](CCC(=O)O)C(=O)O)cc1` [methotrexate], the inhibition at 30 min, 100 µM in data set [1] is 30%. Further, the Ki in [6] is > 300 µM.
As for `CC(=O)[C@H]1CC[C@H]2[C@@H]3CCC4=CC(=O)CC[C@]4(C)[C@H]3CC[C@]12C` [progesterone], in data set [7], the “effect on OATP2B1-mediated estrone-3-sulfate uptake” value is on record as “stimulate”. The molecule also yielded an EC50 in data set [2] of 0.2 µM. In addition, in data set [2] (setting [11]), the “effect on OATP1B3-mediated FMTX uptake” value is recorded as “stimulated”. Further, 5.4 ± 1.9 µM corresponded to half-maximal inhibition in data set [3] (IC50). In addition, the “effect on OATP1B1-mediated FMTX uptake” value in data set [3] (setting [11]) was “inhibited”.
As to `CC(C)(C)NC(=O)[C@@H]1C[C@@H]2CCCC[C@@H]2CN1C[C@@H](O)[C@H](Cc1ccccc1)NC(=O)[C@H](CC(N)=O)NC(=O)c1ccc2ccccc2n1` [saquinavir], the “Prestwick library screening result” value in data set [8] is given as “strongest inhibitors”.
Turning to Alexa Fluor® 488 methotrexate [AMTX], the “substrate of OATP1B3” value in [4] (1 µM, 30 min, 24-well plates) is recorded as “not transported”.
With Bromocryptine, the “preferential / selective inhibition” value in [3] is on record as “preferentially inhibited OATP1B1”.
Regarding fluorescein-methotrexate [FMTX], in [9], the “typical uptake, wild-type CHO cells” value is 4,400 ± 80 fluorescent units. The “uptake signal, OATP1B3” value in data set [4] (1 µM, 30 min, 24-well plates, versus wild-type CHO) is given as “about 4.5 fold”. In data set [4] (37 °C, 2 min, 24-well plates), the “Vmax, OATP1B3” value is reported as 4772 ± 709 fluorescent units/mg protein * min. The “fold higher transport efficiency of OATP1B3 than OATP1B1” value in data set [4] (Vmax/Km compared) is 2–3 fold. Moreover, the Km in data set [4] (read-out: apparent Km, OATP1B3, 37 °C, 2 min, 24-well plates, net uptake) stood at 7.9 ± 2 µM; in [5] (read-out: apparent Km, OATP1B1, 37 °C, 2 min, net uptake), 3.8 ± 0.7 µM. The “typical uptake, OATP1B3-expressing cells” value in data set [2] (setting [11]) is listed as 33,880 ± 3,645 fluorescent units. Also, the “signal-to-basal ratio of uptake, OATP1B3” value in data set [2] (setting [12]) amounted to 7.7. In addition, the “typical uptake, OATP1B1-expressing cells” value in data set [3] (setting [11]) was 15,060 ± 1,540 fluorescent units. The “signal-to-basal ratio of uptake, OATP1B1” value in data set [3] (setting [12]) was found to be 3.4. Besides, the “transported by OATP1B1” value in data set [5] (1 µM, 30 min) is given as “transported”. In data set [5] (1 µM, 30 min, versus wild-type CHO), the “uptake signal, OATP1B1” value was “about 3 fold”. Besides, the “Vmax, OATP1B1” value in data set [5] (37 °C, 2 min) was 961 ± 198 fluorescent units/mg protein * min.

B1: OATP1B1 (Homo sapiens) (protein)
chain: T2 sequence (Q9Y6L6 1-691)
B1: the Michaelis-Menten constant (Km) in data set [10] was 38 ± 5 µM.
